How the values were obtained:
Format in all cases: tissue-based
[1] = target: T1, Muscarinic acetylcholine receptor M2 (Sus scrofa) (UniProt P06199); assay: Inhibition of [3H]NMS dissociation from muscarinic acetylcholine receptor M2 of pig heart ventricle homogenates; n=11
T1 sequence (whole entry): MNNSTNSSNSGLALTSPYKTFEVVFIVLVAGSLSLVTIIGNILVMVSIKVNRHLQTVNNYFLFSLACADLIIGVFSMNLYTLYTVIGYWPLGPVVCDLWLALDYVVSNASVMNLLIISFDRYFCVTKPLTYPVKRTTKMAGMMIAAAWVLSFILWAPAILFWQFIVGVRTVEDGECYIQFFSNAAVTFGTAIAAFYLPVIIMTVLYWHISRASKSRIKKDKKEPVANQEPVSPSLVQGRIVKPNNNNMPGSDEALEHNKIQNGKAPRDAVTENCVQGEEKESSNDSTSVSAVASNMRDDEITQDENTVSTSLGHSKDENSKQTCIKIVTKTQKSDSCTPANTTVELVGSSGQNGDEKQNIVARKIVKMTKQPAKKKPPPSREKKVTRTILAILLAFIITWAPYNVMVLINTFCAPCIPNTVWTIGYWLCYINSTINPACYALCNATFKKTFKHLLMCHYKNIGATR
How it was run: (§1)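 Two-point kinetic dissociation assay in porcine heart homogenates (M2) at 37 °C, 3 mM MgHPO4/50 mM Tris-HCl, pH 7.3. Membranes were preincubated 30 min with 0.2 nM [3H]NMS. Dissociation was started by 1 µM atropine alone or plus test compound, and specific binding measured at t = 0 and 10. Apparent k-1 relative to control was plotted against log concentration and fitted by four-parameter logistic (slope unity) for EC50,diss.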

[2] = target: T1, Muscarinic acetylcholine receptor M2 (Sus scrofa); assay: Cooperativity for muscarinic acetylcholine receptor M2 of pig heart ventricle homogenates; n=8
How it was run: (§2)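 Pig heart ventricle homogenate (M2) equilibrium binding at 37 °C in 3 mM MgHPO4/50 mM Tris-HCl, pH 7.3. Increasing concentrations of test compound were incubated with membranes and 0.2 nM [3H]NMS. Incubation time for equilibrium in presence of allosteric agent was computed from dissociation kinetics. Nonspecific binding was defined with 1 µM atropine. Bound and free were separated by vacuum filtration, with scintillation counting.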

[3] = target: T1, Muscarinic acetylcholine receptor M2 (Sus scrofa); assay: Affinity for muscarinic acetylcholine receptor M2 of pig heart ventricle homogenates; n=8; how it was run: as §2
[4] = target: T1, Muscarinic acetylcholine receptor M2 (Sus scrofa); assay: Inhibition of [3H]NMS dissociation from muscarinic acetylcholine receptor M2 of pig heart ventricle homogenates; n=6; how it was run: as §1
[5] = target: T1, Muscarinic acetylcholine receptor M2 (Sus scrofa); assay: Cooperativity for muscarinic acetylcholine receptor M2 of pig heart ventricle homogenates; n=4; how it was run: as §2
[6] = target: T1, Muscarinic acetylcholine receptor M2 (Sus scrofa); assay: Affinity for muscarinic acetylcholine receptor M2 of pig heart ventricle homogenates; n=4; how it was run: as §2
[7] = target: T1, Muscarinic acetylcholine receptor M2 (Sus scrofa); assay: Inhibition of [3H]NMS dissociation from muscarinic acetylcholine receptor M2 of pig heart ventricle homogenates; n=5; how it was run: as §1
[8] = target: T1, Muscarinic acetylcholine receptor M2 (Sus scrofa); assay: Cooperativity for muscarinic acetylcholine receptor M2 of pig heart ventricle homogenates; n=5; how it was run: as §2
[9] = target: T1, Muscarinic acetylcholine receptor M2 (Sus scrofa); assay: Affinity for muscarinic acetylcholine receptor M2 of pig heart ventricle homogenates; n=5; how it was run: as §2
[10] = target: T1, Muscarinic acetylcholine receptor M2 (Sus scrofa); assay: Inhibition of [3H]NMS dissociation from muscarinic acetylcholine receptor M2 of pig heart ventricle homogenates; n=3; how it was run: as §1
[11] = target: T1, Muscarinic acetylcholine receptor M2 (Sus scrofa); assay: Cooperativity against muscarinic acetylcholine receptor M2 of pig heart ventricle homogenates; n=; how it was run: as §2
[12] = target: T1, Muscarinic acetylcholine receptor M2 (Sus scrofa); assay: Affinity for muscarinic acetylcholine receptor M2 of pig heart ventricle homogenates; n=3; how it was run: as §2

With `CC(C)(CN1C(=O)c2cccc3cccc(c23)C1=O)C[N+](C)(C)CCCCCC[N+](C)(C)CCCN1C(=O)c2ccccc2C1=O` the pEC50 diss [1] was 8.36, the p alpha [2] was 0.37 and the pKA [3] was 8.29.

`C[N+](C)(CCCCCC[N+](C)(C)CCCN1C(=O)c2cccc3cccc(c23)C1=O)CCCN1C(=O)c2ccccc2C1=O` showed a pEC50 diss [4] of 6.94, a p alpha [5] of -0.2 and a pKA [6] of 7.24.

In the case of `CC(C)(CN1C(=O)c2ccccc2C1=O)C[N+](C)(C)CCCCCC[N+](C)(C)CC(C)(C)CN1C(=O)c2cccc3cccc(c23)C1=O`, the pEC50 diss [7] is reported as 7.73, the p alpha [8] is reported as 0.56 and the pKA [9] is reported as 7.41.

Work on `CC(C)(CN1C(=O)c2ccccc2C1=O)C[N+](C)(C)CCCCCC[N+](C)(C)CCCN1C(=O)c2cccc3cccc(c23)C1=O` yielded a pEC50 diss [10] of 7.28, a p alpha [11] of -0.01 and a pKA [12] of 7.28.

— ChEMBL document CHEMBL1143553, “Muscarinic allosteric enhancers of ligand binding: pivotal pharmacophoric elements in hexamethonio-type agents” (J Med Chem, 2005)
